ChEMBL document CHEMBL1143718, “Synthesis and structure-activity relationships study of novel anti-tumor carbamate anhydrovinblastine analogues” (Bioorg Med Chem, 2007)

Assays:
[1] = tested on: A549; experiment: Cytotoxicity against human A549 cells after 72 hrs by SRB assay; format: functional, cell-based; conditions: A549, 72 h
How it was run: (§1)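 Ditartrate salts tested. ATCC A549 or HeLa cells seeded at 6000 cells/well and attached overnight, then treated in triplicate with graded concentrations, 37 °C, 72 h. Fixed with 10% TCA at 4 °C for 60 min, stained with 0.4% SRB, bound dye dissolved in Tris, A515 read. IC50 by Logit method, mean of three independent tests.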

[2] = tested on: HeLa; experiment: Cytotoxicity against human HeLa cells after 72 hrs by SRB assay; format: functional, cell-based; how it was run: as §1
[3] = tested on: Mus musculus; experiment: Effect on Body weight in nude BALB/c mouse bearing A549 cell xenografts at 1.5 mg/kg, iv; format: functional
How it was run: (§2)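 Female 7-week-old SPF BALB/cA-nude mice (18-22 g), 2.5 × 10^6 A549 cells implanted s.c. in axilla. Dosing at tumor volume 100-300 mm3, single i.v. dose on day 1. Tumor volume and body weight measured three times a week. Relative tumor volume and body weight reported initial/end. Groups of 6 treated, 12 controls. Means ± SD.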

[4] = tested on: Mus musculus; experiment: Effect on Body weight in nude BALB/c mouse bearing A549 cell xenografts at 3 mg/kg, iv; format: functional; how it was run: as §2
[5] = tested on: Mus musculus; experiment: Effect on Body weight in nude BALB/c mouse bearing A549 cell xenografts at 6 mg/kg, iv; format: functional; how it was run: as §2
[6] = tested on: A549; experiment: Antitumor activity in nude BALB/c mouse bearing A549 cell xenografts assessed as relative tumor volume at 1.5 mg/kg, iv; format: functional, Homo sapiens; how it was run: as §2
[7] = tested on: A549; experiment: Antitumor activity in nude BALB/c mouse bearing A549 cell xenografts assessed as relative tumor volume at 3 mg/kg, iv; format: functional, Homo sapiens; how it was run: as §2
[8] = tested on: A549; experiment: Antitumor activity in nude BALB/c mouse bearing A549 cell xenografts assessed as relative tumor volume at 6 mg/kg, iv; format: functional, Homo sapiens; how it was run: as §2
[9] = tested on: A549; experiment: Antitumor activity in nude BALB/c mouse bearing A549 cell xenografts assessed as tumor growth inhibition at 1.5 mg/kg, iv after 12 days; format: functional, Homo sapiens; conditions: A549, 288 h
How it was run: (§3)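 A549 s.c. axillary xenografts (2.5 × 10^6 cells) in female 7-week-old SPF BALB/cA-nude mice. Single i.v. dose on day 1 once tumors reached 100-300 mm3. Inhibition = (control mean relative tumor volume − treated)/control × 100%, on day 12 after dosing. Groups of 6, controls 12. Significance by Student's t test.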

[10] = tested on: A549; experiment: Antitumor activity in nude BALB/c mouse bearing A549 cell xenografts assessed as tumor growth inhibition at 3 mg/kg, iv after 12 days; format: functional, Homo sapiens; conditions: A549, 288 h; how it was run: as §3
[11] = tested on: A549; experiment: Antitumor activity in nude BALB/c mouse bearing A549 cell xenografts assessed as tumor growth inhibition at 6 mg/kg, iv after 12 days; format: functional, Homo sapiens; conditions: A549, 288 h; how it was run: as §3
[12] = tested on: Mus musculus; experiment: Effect on Body weight in nude BALB/c mouse bearing A549 cell xenografts at 10 mg/kg, iv; format: functional
How it was run: (§4)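 Female 7-week-old SPF BALB/cA nude mice (18-22 g) received 2.5 × 10^6 A549 cells subcutaneously in the axilla. Once tumors reached 100-300 mm3, they were dosed iv at 10 mg/kg on days 1 and 4 (6 mice; 12 controls). Tumor volume and body weight were measured three times weekly. Inhibition was computed from mean relative tumor volume versus control on day 12 after dosing. Means ± SD, Student's t test.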

[13] = tested on: A549; experiment: Antitumor activity in nude BALB/c mouse bearing A549 cell xenografts assessed as relative tumor volume at 10 mg/kg, iv; format: functional, Homo sapiens; how it was run: as §4
[14] = tested on: A549; experiment: Antitumor activity in nude BALB/c mouse bearing A549 cell xenografts assessed as tumor growth inhibition at 10 mg/kg, iv after 12 days; format: functional, Homo sapiens; conditions: A549, 288 h; how it was run: as §4

Row | SMILES | IC50 [1] [nM] | IC50 [2] [nM] | other results
1 | CCC1=C[C@@H]2CN(CCc3c([nH]c4ccccc34)[C@@](C(=O)OC)(c3cc4c(cc3OC)N(C)[C@H]3[C@](O)(CNC(=O)OCc5ccc([N+](=O)[O-])cc5)[C@H](OC(C)=O)[C@]5(CC)C=CCN6CC[C@]43[C@@H]65)C2)C1 | 38 | 10 | –
2 | CCCCCOC(=O)NC[C@]1(O)[C@H](OC(C)=O)[C@]2(CC)C=CCN3CC[C@@]4(c5cc([C@@]6(C(=O)OC)C[C@@H]7C=C(CC)CN(CCc8c6[nH]c6ccccc86)C7)c(OC)cc5N(C)[C@@H]14)[C@@H]32 | 426 | 184 | –
3 | CCOC(=O)NC[C@]1(O)[C@H](OC(C)=O)[C@]2(CC)C=CCN3CC[C@@]4(c5cc([C@@]6(C(=O)OC)C[C@@H]7C=C(CC)CN(CCc8c6[nH]c6ccccc86)C7)c(OC)cc5N(C)[C@@H]14)[C@@H]32 | 51 | 16 | –
4 | CCC1=C[C@@H]2CN(CCc3c([nH]c4ccccc34)[C@@](C(=O)OC)(c3cc4c(cc3OC)N(C)[C@H]3[C@](O)(CNC(=O)OC(C)(C)C)[C@H](OC(C)=O)[C@]5(CC)C=CCN6CC[C@]43[C@@H]65)C2)C1 | 604 | 96 | –
5 | CCC1=C[C@@H]2CN(CCc3c([nH]c4ccccc34)[C@@](C(=O)OC)(c3cc4c(cc3OC)N(C)[C@H]3[C@](O)(CNC(=O)OCc5ccc6c(c5)OCO6)[C@H](OC(C)=O)[C@]5(CC)C=CCN6CC[C@]43[C@@H]65)C2)C1 | 75 | 17 | –
6 | CCC1=C[C@@H]2CN(CCc3c([nH]c4ccccc34)[C@@](C(=O)OC)(c3cc4c(cc3OC)N(C)[C@H]3[C@](O)(CNC(=O)OC5CCC5)[C@H](OC(C)=O)[C@]5(CC)C=CCN6CC[C@]43[C@@H]65)C2)C1 | 121 | 23 | –
7 | CCC1=C[C@@H]2CN(CCc3c([nH]c4ccccc34)[C@@](C(=O)OC)(c3cc4c(cc3OC)N(C)[C@H]3[C@](O)(CNC(=O)OC5CCCCC5)[C@H](OC(C)=O)[C@]5(CC)C=CCN6CC[C@]43[C@@H]65)C2)C1 | 381 | 250 | –
8 | CCC1=C[C@@H]2CN(CCc3c([nH]c4ccccc34)[C@@](C(=O)OC)(c3cc4c(cc3OC)N(C)[C@H]3[C@](O)(CNC(=O)OCc5cccc(Cl)c5)[C@H](OC(C)=O)[C@]5(CC)C=CCN6CC[C@]43[C@@H]65)C2)C1 | 203 | 39 | –
9 | CCC1=C[C@@H]2CN(CCc3c([nH]c4ccccc34)[C@@](C(=O)OC)(c3cc4c(cc3OC)N(C)[C@H]3[C@](O)(CNC(=O)OC(C)C)[C@H](OC(C)=O)[C@]5(CC)C=CCN6CC[C@]43[C@@H]65)C2)C1 | 162 | 27 | –
10 | CCC1=C[C@@H]2CN(CCc3c([nH]c4ccccc34)[C@@](C(=O)OC)(c3cc4c(cc3OC)N(C)[C@H]3[C@](O)(CNC(=O)OCCOC)[C@H](OC(C)=O)[C@]5(CC)C=CCN6CC[C@]43[C@@H]65)C2)C1 | 65 | 14 | –
11 | CCC1=C[C@@H]2CN(CCc3c([nH]c4ccccc34)[C@@](C(=O)OC)(c3cc4c(cc3OC)N(C)[C@H]3[C@](O)(CNC(=O)OCC5CC5)[C@H](OC(C)=O)[C@]5(CC)C=CCN6CC[C@]43[C@@H]65)C2)C1 | 61 | 13 | –
12 | CCC1=C[C@@H]2CN(CCc3c([nH]c4ccccc34)[C@@](C(=O)OC)(c3cc4c(cc3OC)N(C)[C@H]3[C@](O)(CNC(=O)OCc5ccc(Cl)cc5)[C@H](OC(C)=O)[C@]5(CC)C=CCN6CC[C@]43[C@@H]65)C2)C1 | 89 | 6 | –
13 | CCC1=C[C@@H]2CN(CCc3c([nH]c4ccccc34)[C@@](C(=O)OC)(c3cc4c(cc3OC)N(C)[C@H]3[C@](O)(CNC(=O)OCCBr)[C@H](OC(C)=O)[C@]5(CC)C=CCN6CC[C@]43[C@@H]65)C2)C1 | 131 | 30 | –
14 | CCC1=C[C@@H]2CN(CCc3c([nH]c4ccccc34)[C@@](C(=O)OC)(c3cc4c(cc3OC)N(C)[C@H]3[C@](O)(CNC(=O)OCc5ccccc5)[C@H](OC(C)=O)[C@]5(CC)C=CCN6CC[C@]43[C@@H]65)C2)C1 | 57 | 54 | –
15 | CCC1=C[C@@H]2CN(CCc3c([nH]c4ccccc34)[C@@](C(=O)OC)(c3cc4c(cc3OC)N(C)[C@H]3[C@](O)(CNC(=O)OCc5ccc(OC)cc5)[C@H](OC(C)=O)[C@]5(CC)C=CCN6CC[C@]43[C@@H]65)C2)C1 | 67 | 8 | –
16 | CCC1=C[C@@H]2CN(CCc3c([nH]c4ccccc34)[C@@](C(=O)OC)(c3cc4c(cc3OC)N(C)[C@H]3[C@](O)(CNC(=O)Oc5ccccc5OC)[C@H](OC(C)=O)[C@]5(CC)C=CCN6CC[C@]43[C@@H]65)C2)C1 | 609 | 148 | –
17 | CCC1=C[C@@H]2CN(CCc3c([nH]c4ccccc34)[C@@](C(=O)OC)(c3cc4c(cc3OC)N(C)[C@H]3[C@](O)(CNC(=O)OC)[C@H](OC(C)=O)[C@]5(CC)C=CCN6CC[C@]43[C@@H]65)C2)C1 | 38 | 9 | Activity [3]: 21.3 g; Activity [4]: 20.4 g; Activity [5]: 18.8 g; Activity [6]: 8.18; Activity [7]: 6.96; Activity [8]: 3.48; inhibition in vivo at 1.5 mg/kg [9]: 26%; inhibition in vivo at 3 mg/kg [10]: 37.1%; inhibition in vivo at 6 mg/kg [11]: 68.5%
18 | CCC1=C[C@@H]2CN(CCc3c([nH]c4ccccc34)[C@@](C(=O)OC)(c3cc4c(cc3OC)N(C)[C@H]3[C@](O)(CNC(=O)Oc5ccccc5)[C@H](OC(C)=O)[C@]5(CC)C=CCN6CC[C@]43[C@@H]65)C2)C1 | 110 | 199 | –
19 | CCC1=C[C@@H]2CN(CCc3c([nH]c4ccccc34)[C@@](C(=O)OC)(c3cc4c(cc3OC)N(C)[C@H]3[C@](O)(CNC(=O)OCc5ccccc5OC)[C@H](OC(C)=O)[C@]5(CC)C=CCN6CC[C@]43[C@@H]65)C2)C1 | 200 | 69 | –
20 | CCC1=C[C@@H]2CN(CCc3c([nH]c4ccccc34)[C@@](C(=O)OC)(c3cc4c(cc3OC)N(C)[C@H]3[C@](O)(CNC(=O)OCC(C)C)[C@H](OC(C)=O)[C@]5(CC)C=CCN6CC[C@]43[C@@H]65)C2)C1 | 66 | 67 | –
21 | CCC1=C[C@@H]2CN(CCc3c([nH]c4ccccc34)[C@@](C(=O)OC)(c3cc4c(cc3OC)N(C)[C@H]3[C@](O)(CNC(=O)Oc5ccc(OC)cc5)[C@H](OC(C)=O)[C@]5(CC)C=CCN6CC[C@]43[C@@H]65)C2)C1 | 365 | 49 | –
22 | CCC1=C[C@@H]2CN(CCc3c([nH]c4ccccc34)[C@@](C(=O)OC)(c3cc4c(cc3OC)N(C)[C@H]3[C@](O)(CNC(=O)OCc5ccccc5[N+](=O)[O-])[C@H](OC(C)=O)[C@]5(CC)C=CCN6CC[C@]43[C@@H]65)C2)C1 | 61 | 66 | –
23 | CCC1=C[C@@H]2CN(CCc3c([nH]c4ccccc34)[C@@](C(=O)OC)(c3cc4c(cc3OC)N(C)[C@H]3[C@](O)(CNC(=O)OC5CCCC5)[C@H](OC(C)=O)[C@]5(CC)C=CCN6CC[C@]43[C@@H]65)C2)C1 | 177 | 132 | –
24 | CCC1=C[C@@H]2CN(C1)Cc1c([nH]c3ccccc13)[C@@](C(=O)OC)(c1cc3c(cc1OC)N(C)[C@H]1[C@@](O)(C(=O)OC)[C@H](OC(C)=O)[C@]4(CC)C=CCN5CC[C@]31[C@@H]54)C2 [VINORELBINE] | 49 | 26 | Activity [12]: 16.4 g; Activity [13]: 2.66; inhibition in vivo at 10 mg/kg [14]: 75.9%
